Experimental findings from ChEMBL document CHEMBL1138257, “Synthesis and biological evaluation of a fluorine-18 derivative of dasatinib” (J Med Chem, 2007) are described below.

Data set [1] deals with T1, Ephrin type-B receptor 4 (Homo sapiens) (UniProt P54760).
T1 sequence (whole entry): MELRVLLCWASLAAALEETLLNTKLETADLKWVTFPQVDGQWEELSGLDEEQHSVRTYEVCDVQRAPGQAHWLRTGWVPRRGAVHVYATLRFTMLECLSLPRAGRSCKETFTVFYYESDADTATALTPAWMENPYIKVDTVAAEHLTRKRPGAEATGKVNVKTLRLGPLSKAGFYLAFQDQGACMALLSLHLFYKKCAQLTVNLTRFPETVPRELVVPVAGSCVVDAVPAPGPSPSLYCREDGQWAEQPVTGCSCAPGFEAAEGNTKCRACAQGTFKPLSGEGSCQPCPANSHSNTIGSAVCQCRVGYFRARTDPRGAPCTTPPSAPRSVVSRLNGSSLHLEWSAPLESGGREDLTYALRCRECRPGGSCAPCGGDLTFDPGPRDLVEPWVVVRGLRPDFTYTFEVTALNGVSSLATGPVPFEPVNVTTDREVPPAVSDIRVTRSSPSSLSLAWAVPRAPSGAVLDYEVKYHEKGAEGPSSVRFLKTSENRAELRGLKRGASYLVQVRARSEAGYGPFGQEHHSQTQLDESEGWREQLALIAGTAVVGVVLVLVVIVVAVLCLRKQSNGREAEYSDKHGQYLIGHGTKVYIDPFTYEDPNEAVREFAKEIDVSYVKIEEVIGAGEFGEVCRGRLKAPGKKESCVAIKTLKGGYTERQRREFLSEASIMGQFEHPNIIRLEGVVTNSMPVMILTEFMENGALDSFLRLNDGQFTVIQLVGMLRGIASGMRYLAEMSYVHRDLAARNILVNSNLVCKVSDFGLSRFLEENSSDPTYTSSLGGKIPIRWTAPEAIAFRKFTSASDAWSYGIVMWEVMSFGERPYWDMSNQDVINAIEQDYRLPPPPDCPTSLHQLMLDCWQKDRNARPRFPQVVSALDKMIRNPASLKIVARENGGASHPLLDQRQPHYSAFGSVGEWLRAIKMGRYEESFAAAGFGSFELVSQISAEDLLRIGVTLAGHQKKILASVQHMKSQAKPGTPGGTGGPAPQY
Kind of data set: Inhibition of EphB4 at 10 nM. The method, boiled down: (§1)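 Part of a 21-kinase inhibition panel, tested at a single inhibitor concentration of 10 nM.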

The target in data set [2] is T2, Tyrosine-protein kinase Tec (Homo sapiens) (UniProt P42680).
T2 sequence (whole entry): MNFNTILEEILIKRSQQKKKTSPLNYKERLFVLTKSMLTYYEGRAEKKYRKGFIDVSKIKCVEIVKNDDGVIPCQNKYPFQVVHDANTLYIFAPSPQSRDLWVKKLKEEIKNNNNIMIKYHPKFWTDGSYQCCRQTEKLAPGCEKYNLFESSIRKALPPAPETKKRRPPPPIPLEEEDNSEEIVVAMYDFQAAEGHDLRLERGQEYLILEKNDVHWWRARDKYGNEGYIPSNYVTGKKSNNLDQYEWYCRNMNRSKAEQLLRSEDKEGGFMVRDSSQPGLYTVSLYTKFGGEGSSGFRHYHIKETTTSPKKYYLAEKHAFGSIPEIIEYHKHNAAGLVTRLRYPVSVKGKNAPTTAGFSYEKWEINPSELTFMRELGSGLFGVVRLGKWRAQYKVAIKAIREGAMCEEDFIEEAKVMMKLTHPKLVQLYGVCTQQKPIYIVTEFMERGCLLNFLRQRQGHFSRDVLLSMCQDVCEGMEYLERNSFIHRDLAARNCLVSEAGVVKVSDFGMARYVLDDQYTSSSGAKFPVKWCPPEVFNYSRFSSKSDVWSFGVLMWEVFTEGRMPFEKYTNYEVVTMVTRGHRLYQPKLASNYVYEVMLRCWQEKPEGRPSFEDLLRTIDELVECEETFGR
Briefly: Inhibition of TEC at 10 nM. Put shortly: as §1

In data set [3] the target is Activated CDC42 kinase 1 (Homo sapiens) (UniProt Q07912). Kind of data set: Inhibition of ACK at 10 nM. Put shortly: (§2)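 Single-concentration test at 10 nM within a panel of 21 kinases.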
The target in data set [4] is Receptor-type tyrosine-protein kinase FLT3 (Homo sapiens) (UniProt P36888). Briefly: Inhibition of FLT3. The conditions noted are these: concentration not given here.
Data set [5] has as its target Ephrin type-A receptor 2 (Homo sapiens) (UniProt P29317). Kind of data set: Inhibition of EphA2 at 10 nM. The method, boiled down:
as §1

In data set [6] the target is Tyrosine-protein kinase CSK (Homo sapiens) (UniProt P41240). Kind of data set: Inhibition of CSK at 10 nM. The method, boiled down: as §1
Tyrosine-protein kinase CSK (Homo sapiens), sequence (P41240 2-450 limits assumed): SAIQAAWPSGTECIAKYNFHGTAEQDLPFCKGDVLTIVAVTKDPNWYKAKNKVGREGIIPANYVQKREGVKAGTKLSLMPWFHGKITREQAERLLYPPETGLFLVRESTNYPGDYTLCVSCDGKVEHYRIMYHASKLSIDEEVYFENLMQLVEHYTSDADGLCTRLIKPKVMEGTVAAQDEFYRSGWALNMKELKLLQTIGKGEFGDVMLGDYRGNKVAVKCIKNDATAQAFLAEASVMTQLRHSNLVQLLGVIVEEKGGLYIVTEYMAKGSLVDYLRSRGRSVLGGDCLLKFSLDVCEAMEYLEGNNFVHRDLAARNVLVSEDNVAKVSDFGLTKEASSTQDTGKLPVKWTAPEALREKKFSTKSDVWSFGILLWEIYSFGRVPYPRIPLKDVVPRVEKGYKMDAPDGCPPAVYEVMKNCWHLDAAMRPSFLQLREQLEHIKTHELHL
In data set [7] the target is Proto-oncogene tyrosine-protein kinase Src (Homo sapiens) (UniProt P12931). The conditions noted are these: 10 nM.
Proto-oncogene tyrosine-protein kinase Src (Homo sapiens), sequence (P12931 2-536 limits assumed): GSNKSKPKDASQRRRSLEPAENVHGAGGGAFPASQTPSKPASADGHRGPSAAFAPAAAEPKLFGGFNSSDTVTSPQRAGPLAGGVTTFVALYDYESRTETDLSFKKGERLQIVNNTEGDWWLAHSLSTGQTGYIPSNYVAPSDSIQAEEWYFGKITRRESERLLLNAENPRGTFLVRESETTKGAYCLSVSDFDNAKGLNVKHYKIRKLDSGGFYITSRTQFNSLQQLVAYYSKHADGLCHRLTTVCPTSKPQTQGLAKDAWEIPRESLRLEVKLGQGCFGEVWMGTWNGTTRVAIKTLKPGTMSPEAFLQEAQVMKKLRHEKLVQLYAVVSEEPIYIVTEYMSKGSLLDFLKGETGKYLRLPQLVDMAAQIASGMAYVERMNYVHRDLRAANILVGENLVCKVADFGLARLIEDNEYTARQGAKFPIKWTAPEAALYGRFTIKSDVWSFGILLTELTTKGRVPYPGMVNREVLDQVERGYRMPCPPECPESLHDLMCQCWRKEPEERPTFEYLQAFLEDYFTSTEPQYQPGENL
In data set [8] the target is T3, Tyrosine-protein kinase receptor TYRO3 (Homo sapiens) (UniProt Q06418).
T3 sequence (whole entry): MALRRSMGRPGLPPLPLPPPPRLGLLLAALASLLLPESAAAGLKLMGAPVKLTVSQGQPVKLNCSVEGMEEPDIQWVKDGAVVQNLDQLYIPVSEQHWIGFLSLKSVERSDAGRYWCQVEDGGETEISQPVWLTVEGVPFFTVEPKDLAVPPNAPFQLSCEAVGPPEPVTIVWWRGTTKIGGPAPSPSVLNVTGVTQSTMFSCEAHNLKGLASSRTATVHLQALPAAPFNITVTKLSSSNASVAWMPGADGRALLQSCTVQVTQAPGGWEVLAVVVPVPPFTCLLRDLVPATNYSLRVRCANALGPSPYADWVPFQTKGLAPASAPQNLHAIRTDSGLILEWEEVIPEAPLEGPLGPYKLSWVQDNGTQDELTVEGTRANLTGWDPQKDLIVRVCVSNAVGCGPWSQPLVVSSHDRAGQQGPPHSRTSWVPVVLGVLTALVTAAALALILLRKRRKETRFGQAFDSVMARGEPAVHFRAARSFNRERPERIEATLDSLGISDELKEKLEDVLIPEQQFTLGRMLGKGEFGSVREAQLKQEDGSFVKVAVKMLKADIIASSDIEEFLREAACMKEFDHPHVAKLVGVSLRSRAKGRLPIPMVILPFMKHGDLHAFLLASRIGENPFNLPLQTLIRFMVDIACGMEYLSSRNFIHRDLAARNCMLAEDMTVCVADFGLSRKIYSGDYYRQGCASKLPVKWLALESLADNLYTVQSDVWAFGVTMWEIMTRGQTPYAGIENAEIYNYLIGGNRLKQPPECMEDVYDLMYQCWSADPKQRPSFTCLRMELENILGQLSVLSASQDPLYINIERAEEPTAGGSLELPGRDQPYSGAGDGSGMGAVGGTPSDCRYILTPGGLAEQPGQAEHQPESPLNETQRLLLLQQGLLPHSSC
Kind of data set: Inhibition of TYRO3 at 10 nM. Put shortly: as §2

In data set [9] the target is Hepatocyte growth factor receptor (Homo sapiens) (UniProt P08581). Briefly: Inhibition of Met kinase at 10 nM. The method, boiled down: as §1
Hepatocyte growth factor receptor (Homo sapiens), sequence (P08581 whole entry): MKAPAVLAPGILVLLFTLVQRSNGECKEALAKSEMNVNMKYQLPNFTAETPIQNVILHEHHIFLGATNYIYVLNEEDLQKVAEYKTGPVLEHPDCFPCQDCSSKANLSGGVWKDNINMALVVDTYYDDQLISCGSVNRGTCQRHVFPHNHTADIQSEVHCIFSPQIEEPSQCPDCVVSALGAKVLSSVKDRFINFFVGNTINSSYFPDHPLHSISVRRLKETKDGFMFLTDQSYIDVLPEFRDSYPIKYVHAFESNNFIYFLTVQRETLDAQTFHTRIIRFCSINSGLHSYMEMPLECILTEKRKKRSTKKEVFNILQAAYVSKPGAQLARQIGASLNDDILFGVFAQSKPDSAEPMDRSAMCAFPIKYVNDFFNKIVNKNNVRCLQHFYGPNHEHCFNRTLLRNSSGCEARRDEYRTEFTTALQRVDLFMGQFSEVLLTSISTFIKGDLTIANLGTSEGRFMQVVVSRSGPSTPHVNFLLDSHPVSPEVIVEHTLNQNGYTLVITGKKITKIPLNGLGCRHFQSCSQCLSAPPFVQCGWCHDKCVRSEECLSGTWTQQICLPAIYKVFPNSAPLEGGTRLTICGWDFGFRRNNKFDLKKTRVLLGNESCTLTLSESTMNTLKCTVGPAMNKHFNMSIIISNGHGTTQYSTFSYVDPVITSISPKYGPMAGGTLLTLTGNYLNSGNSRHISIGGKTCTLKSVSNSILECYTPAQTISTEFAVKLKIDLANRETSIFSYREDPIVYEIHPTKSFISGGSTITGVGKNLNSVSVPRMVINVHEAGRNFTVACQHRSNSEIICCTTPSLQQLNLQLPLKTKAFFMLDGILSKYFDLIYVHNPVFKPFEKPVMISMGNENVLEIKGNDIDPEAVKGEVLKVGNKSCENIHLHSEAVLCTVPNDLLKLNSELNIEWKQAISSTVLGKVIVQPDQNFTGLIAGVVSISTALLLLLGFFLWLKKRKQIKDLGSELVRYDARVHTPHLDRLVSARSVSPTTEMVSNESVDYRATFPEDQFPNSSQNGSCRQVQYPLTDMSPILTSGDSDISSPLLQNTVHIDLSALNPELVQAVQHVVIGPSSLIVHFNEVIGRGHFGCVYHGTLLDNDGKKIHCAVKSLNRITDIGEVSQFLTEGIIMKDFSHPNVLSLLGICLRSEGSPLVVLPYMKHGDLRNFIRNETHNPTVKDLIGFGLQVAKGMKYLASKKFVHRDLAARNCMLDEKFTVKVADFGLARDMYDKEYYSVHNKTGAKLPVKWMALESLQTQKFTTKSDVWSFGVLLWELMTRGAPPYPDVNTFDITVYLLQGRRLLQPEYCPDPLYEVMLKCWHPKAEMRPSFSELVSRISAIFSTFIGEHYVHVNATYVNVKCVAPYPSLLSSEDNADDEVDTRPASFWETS
Data set [10] addresses Platelet-derived growth factor receptor alpha (Homo sapiens) (UniProt P16234). Kind of data set: Inhibition of PDGFRalpha at 10 nM. Put shortly:
as §1

For data set [11], the system named is Mus musculus. Kind of data set: Biodistribution in tumor of human K562 cells xenografted iv dosed mouse. It counts as ADME, organism-based. The conditions noted are these: in vivo. The method, boiled down:
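Three athymic mice carried subcutaneous K562 xenografts in the right shoulder. [18F] tracer (14 ± 1 MBq, 375 ± 25 µCi) was formulated in 5% BSA in saline, sterile filtered and given by tail vein. MicroPET imaging started 60 min post-injection with a 15 min exposure. Tumor uptake was expressed as % injected dose by region-of-interest analysis.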
(In general: A xenograft is tissue or cells of one species grown in another, often human tumour cells in immunodeficient mice.)

The test system of another data set is K562. Kind of data set: cells. The conditions noted are these: Homo sapiens.
The target of data set [12] is T4, Tyrosine-protein kinase JAK3 (Homo sapiens) (UniProt P52333).
T4 sequence (whole entry): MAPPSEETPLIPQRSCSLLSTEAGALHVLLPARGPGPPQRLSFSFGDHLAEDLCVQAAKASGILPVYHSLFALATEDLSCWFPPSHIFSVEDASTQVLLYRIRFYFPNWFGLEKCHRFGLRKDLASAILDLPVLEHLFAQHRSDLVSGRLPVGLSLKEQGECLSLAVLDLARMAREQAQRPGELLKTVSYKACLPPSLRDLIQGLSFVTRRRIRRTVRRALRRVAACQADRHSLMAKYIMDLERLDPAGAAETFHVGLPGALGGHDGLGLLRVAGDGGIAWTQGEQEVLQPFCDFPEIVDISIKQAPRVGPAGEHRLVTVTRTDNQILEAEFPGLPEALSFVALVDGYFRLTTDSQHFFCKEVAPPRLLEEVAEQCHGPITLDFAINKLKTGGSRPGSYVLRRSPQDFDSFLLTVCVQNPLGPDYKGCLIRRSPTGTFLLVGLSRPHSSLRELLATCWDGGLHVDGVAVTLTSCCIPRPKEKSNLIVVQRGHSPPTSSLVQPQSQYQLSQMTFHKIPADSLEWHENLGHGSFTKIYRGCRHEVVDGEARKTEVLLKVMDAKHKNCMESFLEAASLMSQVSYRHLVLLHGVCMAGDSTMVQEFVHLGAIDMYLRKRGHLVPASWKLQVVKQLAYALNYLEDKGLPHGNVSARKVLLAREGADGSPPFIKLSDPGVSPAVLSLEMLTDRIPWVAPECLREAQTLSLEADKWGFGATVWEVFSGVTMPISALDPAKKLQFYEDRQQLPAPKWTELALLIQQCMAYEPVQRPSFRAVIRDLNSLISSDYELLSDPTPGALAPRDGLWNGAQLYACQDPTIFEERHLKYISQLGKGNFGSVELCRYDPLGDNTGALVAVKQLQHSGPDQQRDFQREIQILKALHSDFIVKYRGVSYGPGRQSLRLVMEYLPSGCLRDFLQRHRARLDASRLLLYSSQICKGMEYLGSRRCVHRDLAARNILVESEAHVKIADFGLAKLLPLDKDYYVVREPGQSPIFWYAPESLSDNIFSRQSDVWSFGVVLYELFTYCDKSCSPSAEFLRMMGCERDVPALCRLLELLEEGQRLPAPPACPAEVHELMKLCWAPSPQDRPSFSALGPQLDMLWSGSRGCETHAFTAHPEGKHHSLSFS
Briefly: Inhibition of JAK3 at 10 nM. The method, boiled down: as §2

The nature of data set [13]: cells. The conditions noted are these: Homo sapiens, M-07e.
The nature of data set [14]: cells. The conditions noted are these: Homo sapiens.
The target in data set [15] is Vascular endothelial growth factor receptor 2 (Homo sapiens) (UniProt P35968). Kind of data set: Inhibition of KDR at 10 nM. The method, boiled down:
as §1

Data set [16] relates to Mus musculus. Briefly: Toxicity in B6D2F1 mouse at 0.1 mg/kg, iv. The format is organism-based. More on the design: dose 0.1 mg/kg, route intravenous. The conditions noted are these: in vivo.

Platelet-derived growth factor receptor alpha (Homo sapiens), sequence (P16234 whole entry): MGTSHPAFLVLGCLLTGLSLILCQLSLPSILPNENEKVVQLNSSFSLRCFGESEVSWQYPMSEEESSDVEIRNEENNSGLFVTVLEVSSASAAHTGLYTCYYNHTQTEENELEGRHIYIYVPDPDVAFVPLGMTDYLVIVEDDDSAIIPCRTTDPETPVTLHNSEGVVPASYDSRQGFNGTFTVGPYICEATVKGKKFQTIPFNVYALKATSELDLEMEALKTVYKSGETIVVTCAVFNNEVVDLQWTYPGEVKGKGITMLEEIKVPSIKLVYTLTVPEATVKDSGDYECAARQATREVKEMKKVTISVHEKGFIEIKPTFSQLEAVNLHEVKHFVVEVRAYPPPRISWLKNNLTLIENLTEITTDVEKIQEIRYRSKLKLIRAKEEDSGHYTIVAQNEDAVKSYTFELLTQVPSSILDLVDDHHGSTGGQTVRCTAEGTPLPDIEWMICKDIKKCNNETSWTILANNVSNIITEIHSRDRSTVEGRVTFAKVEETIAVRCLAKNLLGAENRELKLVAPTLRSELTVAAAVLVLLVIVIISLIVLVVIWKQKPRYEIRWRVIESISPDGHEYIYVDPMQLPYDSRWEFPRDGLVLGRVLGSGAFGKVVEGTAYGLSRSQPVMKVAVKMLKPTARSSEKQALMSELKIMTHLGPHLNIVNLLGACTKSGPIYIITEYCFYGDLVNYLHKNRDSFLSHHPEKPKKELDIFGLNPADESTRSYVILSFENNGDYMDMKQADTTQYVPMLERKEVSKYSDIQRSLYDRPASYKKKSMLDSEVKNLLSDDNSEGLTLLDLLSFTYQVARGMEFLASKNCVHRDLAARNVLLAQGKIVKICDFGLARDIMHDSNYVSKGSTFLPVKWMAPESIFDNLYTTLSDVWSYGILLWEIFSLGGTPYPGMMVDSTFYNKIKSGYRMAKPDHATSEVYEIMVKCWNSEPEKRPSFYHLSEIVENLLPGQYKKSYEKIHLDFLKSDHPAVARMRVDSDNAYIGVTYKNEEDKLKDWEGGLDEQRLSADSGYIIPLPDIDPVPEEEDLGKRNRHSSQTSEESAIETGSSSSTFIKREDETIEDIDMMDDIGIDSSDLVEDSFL
Ephrin type-A receptor 2 (Homo sapiens), sequence (P29317 whole entry): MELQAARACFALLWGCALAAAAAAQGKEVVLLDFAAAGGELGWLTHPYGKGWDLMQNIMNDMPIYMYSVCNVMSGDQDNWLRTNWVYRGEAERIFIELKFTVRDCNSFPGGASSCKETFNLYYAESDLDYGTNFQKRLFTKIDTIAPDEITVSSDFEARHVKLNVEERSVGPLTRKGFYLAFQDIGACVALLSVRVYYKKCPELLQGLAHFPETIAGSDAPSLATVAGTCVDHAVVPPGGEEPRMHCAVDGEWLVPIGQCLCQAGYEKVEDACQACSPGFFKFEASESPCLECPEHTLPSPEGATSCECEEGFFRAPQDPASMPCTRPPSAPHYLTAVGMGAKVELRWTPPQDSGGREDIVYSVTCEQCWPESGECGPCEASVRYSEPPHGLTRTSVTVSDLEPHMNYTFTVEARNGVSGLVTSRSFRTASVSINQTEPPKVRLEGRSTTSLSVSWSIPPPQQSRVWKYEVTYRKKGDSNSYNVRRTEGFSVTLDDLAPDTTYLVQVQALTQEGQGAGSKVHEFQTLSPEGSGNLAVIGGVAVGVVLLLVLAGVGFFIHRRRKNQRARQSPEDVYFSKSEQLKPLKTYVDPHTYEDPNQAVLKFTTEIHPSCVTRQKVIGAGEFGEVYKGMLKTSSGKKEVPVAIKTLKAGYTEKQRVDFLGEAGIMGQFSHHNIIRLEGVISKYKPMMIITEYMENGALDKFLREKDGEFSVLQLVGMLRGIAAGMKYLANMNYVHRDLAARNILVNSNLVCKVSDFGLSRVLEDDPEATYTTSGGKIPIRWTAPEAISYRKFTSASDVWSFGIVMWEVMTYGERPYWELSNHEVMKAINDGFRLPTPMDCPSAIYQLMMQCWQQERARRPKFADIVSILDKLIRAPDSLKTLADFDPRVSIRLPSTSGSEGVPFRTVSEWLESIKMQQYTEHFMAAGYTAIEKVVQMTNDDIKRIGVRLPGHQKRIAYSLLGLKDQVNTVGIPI

Regarding `CN[C@@H]1C[C@H]2O[C@@](C)([C@@H]1OC)n1c3ccccc3c3c4c(c5c6ccccc6n2c5c31)C(=O)NC4`, the inhibition – broadly, the change of the read-out against control, counted positive when it falls – in [1] was found to be 94.1%; in data set [2] it was 92.5%; in data set [3], 96.4%; in data set [4] it was 96.4%; in data set [5], 92.6%; in [6], 89.3%. Further, the inhibition in data set [7] worked out at 89.8%; in data set [8], 95.3%; in data set [9], 90%; in data set [10] it was 88.4%.

Consider `Cc1nc(Nc2ncc(C(=O)Nc3c(C)cccc3Cl)s2)cc(N2CCN(CC[18F])CC2)n1`, for which, in the data set with Mus musculus [11], the Drug uptake turned out to be 1.1%.

Take `Cc1nc(Nc2ncc(C(=O)Nc3c(C)cccc3Cl)s2)cc(N2CCN(CCF)CC2)n1`: the inhibition in [1] is 97%; in data set [12], 16%; in data set [2] it was 98.1%; in [3] it was 83.1%; in data set [4], 0.3%; in data set [5], 98.1%. The inhibition in data set [6] is 95.2%; in data set [7], 97.5%; in [8] it was 23.1%; in data set [9], 7.2%; in [15] it was -5.6%; in data set [10] it was 86%. The values for the IC50 in the data set on K562, in the data set “cells [13]” and in the data set “cells [14]” were 1.1 nM, 1.1 nM and 0.1 nM, respectively. The Activity entry in the data set with Mus musculus [16] is “Non-toxic”.

`Cc1nc(Nc2ncc(C(=O)Nc3c(C)cccc3Cl)s2)cc(N2CCN(CCO)CC2)n1` [DASATINIB]: the IC50 (commonly the concentration that gives 50% inhibition) in the data set on K562 amounted to 1 nM; in the data set “cells [13]”, 1.2 nM; in the data set “cells [14]”, 0.07 nM.
